Test results published in paper PMC10922391 (Cell chemical biology, 2023).

What was measured:
[1] = test system: S. sanguinis harboring toxicity reporter; assay: Competence-coupled toxicity reporter growth assay; assay type: cell-based; conditions: 5-FOA final 1 mg/mL in THY; OD600 at 12 h; WT S. sanguinis + RT; n = 3
comCDE locus = assay: Luciferase reporter assay of comCDE locus activation; assay type: cell-based, S. sanguinis VMC66; conditions: PcomCDEluc reporter; for activity relative to each other / activity class of CSP derivatives: luminescence, 20 min, 37 °C
Summary of the method: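 Overnight VMC66 PcomCDEluc reporter culture diluted 1:10 and held 30 min at 37 °C, 5% CO2. 198 μL per well received 2 μL DMSO or serially diluted synthetic peptide. After 20 min at 37 °C, 5% CO2, luminescence was read on a plate reader. EC50 values were fitted from three independent experiments.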

S. sanguinis = assay: CSP-induced DNA transformation efficiency; assay type: cell-based; conditions: C+Y media
Summary of the method: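 Cultures grown in THY or C+Y (a chemically defined medium with 2.2 g/L yeast extract) at 37 °C, 5% CO2. Diluted culture (500 μL) mixed with 113 nM CSP and 10 ng target DNA (linear knockout cassette or blank plasmid). Incubated a further 90 min, then plated on THY with selective antibiotic. Colonies counted after two days. Mean of three independent replicates with standard deviation.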

Compound	activity relative to each other / activity class of CSP derivatives (comCDE locus)	further results
O=C(O)c1[nH]c(=O)[nH]c(=O)c1F [5’-FOA, 5-Fluoroorotic acid]	–	competence-coupled growth defect with toxicity reporter, WT [1]: could induce significant growth defect in WT S. sanguinis background
H-DLRGVPNPWGWIFG-OH	–	potency of CSP analog lacking the C-terminal AA (comCDE locus; Figure S1): significantly less-potent
H-DLRGVPNPWGWIFGR-OH [15mer]	similarly active	transformation efficiency, C+Y vs THY (S. sanguinis): drop in transformation efficiency
H-FWDLRGVPNPWGWIFGR-OH [17mer]	inactive	–
H-TFWDLRGVPNPWGWIFGR-OH [18mer]	inactive	–
H-WDLRGVPNPWGWIFGR-OH [16mer]	similarly active	–
